For twelve compounds, inhibition and IC50 results are on record in ChEMBL document CHEMBL3124801, “Structure-based optimization of tyrosine kinase inhibitor CLM3. Design, synthesis, functional evaluation, and molecular modeling studies” (J Med Chem, 2014).

Test [1] addresses Proto-oncogene tyrosine-protein kinase receptor Ret (Homo sapiens) (UniProt P07949). Briefly: Inhibition of recombinant human RET at 100 uM incubated for 5 mins with substrate prior to protein addition by fluorescence assay relative to control. The method, boiled down: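 Human recombinant RET was assayed with Omnia Tyr peptide 7 substrate at 30 °C, from 1 mM ATP and 1 mM DTT stocks, with DMSO ≤1% final. Mix plus inhibitor was preincubated 5 min before kinase was added to start the reaction. Fluorescence (ex 360/em 485 nm) was followed over time, and activity was taken from a linear fit of intensity versus time. Compounds were screened at 100 μM.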

The next test relates to HUVEC. Briefly: Antiproliferative activity against HUVEC after 72 hrs by cell counter. Conditions: Homo sapiens.
For test [2], the system named is TT. Briefly: Antiproliferative activity against human TT cells after 72 hrs by cell counter.
Test [3] can be described thus: Antiproliferative activity against HNDF after 72 hrs by cell counter. As to conditions: Homo sapiens.
The test system of test [4] is TT. As to the kind of experiment: Antiproliferative activity against human TT cells.
Test [5] in a line: Antiproliferative activity against HMVEC-d cells after 72 hrs. As to conditions: Homo sapiens.
The test system of another test is 8305C. As to the kind of experiment: cells. As to conditions: Homo sapiens, 72 h.

Proto-oncogene tyrosine-protein kinase receptor Ret (Homo sapiens), sequence (P07949 whole entry): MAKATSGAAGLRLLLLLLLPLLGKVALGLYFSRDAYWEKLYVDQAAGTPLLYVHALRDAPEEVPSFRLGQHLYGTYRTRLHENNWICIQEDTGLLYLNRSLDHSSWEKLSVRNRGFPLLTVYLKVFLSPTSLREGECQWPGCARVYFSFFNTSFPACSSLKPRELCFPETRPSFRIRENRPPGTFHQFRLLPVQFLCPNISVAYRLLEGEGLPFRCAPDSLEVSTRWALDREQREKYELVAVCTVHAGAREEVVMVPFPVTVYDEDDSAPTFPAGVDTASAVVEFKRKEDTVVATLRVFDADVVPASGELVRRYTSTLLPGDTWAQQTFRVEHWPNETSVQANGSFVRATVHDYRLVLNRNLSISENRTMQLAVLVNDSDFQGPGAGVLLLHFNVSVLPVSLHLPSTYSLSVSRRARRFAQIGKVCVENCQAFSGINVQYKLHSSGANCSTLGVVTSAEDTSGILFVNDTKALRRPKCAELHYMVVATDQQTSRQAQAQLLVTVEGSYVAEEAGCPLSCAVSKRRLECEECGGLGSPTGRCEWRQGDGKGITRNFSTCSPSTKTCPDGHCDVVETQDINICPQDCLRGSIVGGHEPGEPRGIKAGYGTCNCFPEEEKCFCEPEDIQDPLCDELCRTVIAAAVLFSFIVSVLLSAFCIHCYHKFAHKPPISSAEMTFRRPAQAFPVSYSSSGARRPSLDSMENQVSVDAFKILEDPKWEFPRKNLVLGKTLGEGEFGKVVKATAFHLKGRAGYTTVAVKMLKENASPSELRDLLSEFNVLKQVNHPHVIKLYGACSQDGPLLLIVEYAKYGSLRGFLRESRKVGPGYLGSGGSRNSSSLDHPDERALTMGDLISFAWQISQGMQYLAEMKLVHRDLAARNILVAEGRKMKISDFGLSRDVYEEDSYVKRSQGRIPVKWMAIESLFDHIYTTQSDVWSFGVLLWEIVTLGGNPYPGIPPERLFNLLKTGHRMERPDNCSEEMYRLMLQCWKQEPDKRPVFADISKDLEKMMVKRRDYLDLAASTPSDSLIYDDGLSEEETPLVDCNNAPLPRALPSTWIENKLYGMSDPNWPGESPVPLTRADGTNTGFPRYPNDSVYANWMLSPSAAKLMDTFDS

Take `COc1ccc(S(=O)(=O)Nc2cccc(CNc3ncnc4c3cnn4CCc3ccccc3)c2)cc1OC`: the inhibition (in general, the change of the read-out against control, counted positive when it falls) in test [1] was 8%.
Regarding `O=C(Nc1ccc([N+](=O)[O-])cc1)Nc1cccc(CNc2ncnc3c2cnn3CCc2ccccc2)c1`, in test [1], the inhibition is 37%.
On to `O=[N+]([O-])c1ccc(S(=O)(=O)Nc2cccc(CNc3ncnc4c3cnn4CCc3ccccc3)c2)cc1`, for which the inhibition in test [1] is 57%.
As for `O=C(Nc1cccc(CNc2ncnc3c2cnn3CCc2ccccc2)c1)c1ccccc1`, the IC50 (as a rule, the concentration that inhibits the measured activity by half) with HUVEC amounted to 15.3 µM; in the test on TT [2] it was 13.8 µM.
Turning to `O=C(Nc1cccc(CNc2ncnc3c2cnn3CCc2ccccc2)c1)c1ccc([N+](=O)[O-])cc1`, the IC50 in test [3] is 22 µM; in the test on HUVEC, 16.6 µM; in the test on TT [2] it was 6.13 µM.
For `O=C(Nc1ccc(Br)cc1)Nc1cccc(CNc2ncnc3c2cnn3CCc2ccccc2)c1`, the IC50 in the test on HUVEC came to 18.6 µM; with TT [2], 9.86 µM.
In the case of `O=S(=O)(Nc1cccc(CNc2ncnc3c2cnn3CCc2ccccc2)c1)c1ccccc1`, the half-inhibitory concentration (IC50) in the test with HUVEC was 22.6 µM; with TT [2] it was 8.08 µM.
Consider `C[C@@H](Nc1ncnc2c1cnn2CCc1ccccc1)c1ccccc1`, for which, in test [1], the inhibition is 48%. In addition, the half-inhibitory concentration (IC50) was found to be 26.9 µM in the test on TT [4], 0.0004 µM in test [5] and 9.2 µM with 8305C.
With `O=S(=O)(Cc1ccccc1)Nc1cccc(CNc2ncnc3c2cnn3CCc2ccccc2)c1`, the IC50 in test [3] was found to be 23.6 µM; in the test on HUVEC it was 50.7 µM; with TT [2], 5.97 µM.
Regarding `O=C(Nc1ccccc1)Nc1cccc(CNc2ncnc3c2cnn3CCc2ccccc2)c1`, the IC50 in the test on HUVEC came out at 13.4 µM; with TT [2] it was 8.42 µM.
For the compound `O=C(Nc1cccc(CNc2ncnc3c2cnn3CCc2ccccc2)c1)c1ccc(F)cc1`, the results for the IC50 with HUVEC and with TT [2] were 15.9 µM and 13.6 µM, respectively.
In the same order, the values of `O=C(Nc1cccc(CNc2ncnc3c2cnn3CCc2ccccc2)c1)c1ccc(Br)cc1` are 9.83 µM and 13.5 µM.
